Laboratory results as given in PMC9183947 (Molecular imaging and biology, 2021).
Entries after “also recorded” stand apart in the source; their conditions may differ. Starred links: 1 amine or outer side, 2 acyl side, 3 side chain; linkers in the order of their positions; H or OH if unused. Non-standard residues stand in square brackets, D forms with d. Residues, ends and D or L forms follow the SMILES beside them. Groups on a side chain read outwards from the residue. *: point of attachment. Acryloyl(3-(3-pyridyl),E) = O=C(/C=C/c1cccnc1)*; X2 = O=C(CN1CCCN2CCN(CCCN(CP(=O)(O)O)CC2)CC1)*; X1 = O=C(Cc1ccc(N[*:1])cc1)[*:2]; Aad = N[C@@H](CCCC(=O)O)C(=O)O; NH(2-Me-phenyl) = Cc1ccccc1N*; PEG4 = NCCOCCOCCOCCOCCC(=O)O; Ac6c = NC1(C(=O)O)CCCCC1; CO = O=C([*:1])[*:2]

Key:
[1] = tested on: BPR cells (VLA-4−); assay: Saturation binding of [64Cu]-LLP2A to BPR cells; set-up: species or system mouse
[2] = previously demonstrated, cited from earlier work
[3] = tested on: BPR cells (VLA-4−); assay: [64Cu]-LLP2A internalization assay, BPR cells; type: cell-based, mouse; details: 15 min - 4 h at 37°C
How it was run: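 Cells (1 x 10^5/well, seeded 24 h) were held in DMEM/1% BSA/1 mM Mn2+. Blocked wells first had 10 μg unlabelled PEG4 peptide for 15 min at 37°C. Each well then received 0.44 MBq radiotracer (3.43 MBq/nmol) at 37°C for 15 min, 2 h or 4 h. Surface activity was stripped with 20 mM sodium acetate pH 4.0 (10 min). Lysates were γ-counted, corrected for background, block and decay, and normalised to protein; n=3.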

[4] = biological target: VLA-4 (integrin α4β1) on BPRα cells (Mus musculus, UniProt P09055+Q00651); assay: Saturation binding of [64Cu]-LLP2A to BPRα cells; details: normalized to cellular protein, triplicate
VLA-4 (integrin α4β1) on BPRα cells, sequence (Q00651 41-1039): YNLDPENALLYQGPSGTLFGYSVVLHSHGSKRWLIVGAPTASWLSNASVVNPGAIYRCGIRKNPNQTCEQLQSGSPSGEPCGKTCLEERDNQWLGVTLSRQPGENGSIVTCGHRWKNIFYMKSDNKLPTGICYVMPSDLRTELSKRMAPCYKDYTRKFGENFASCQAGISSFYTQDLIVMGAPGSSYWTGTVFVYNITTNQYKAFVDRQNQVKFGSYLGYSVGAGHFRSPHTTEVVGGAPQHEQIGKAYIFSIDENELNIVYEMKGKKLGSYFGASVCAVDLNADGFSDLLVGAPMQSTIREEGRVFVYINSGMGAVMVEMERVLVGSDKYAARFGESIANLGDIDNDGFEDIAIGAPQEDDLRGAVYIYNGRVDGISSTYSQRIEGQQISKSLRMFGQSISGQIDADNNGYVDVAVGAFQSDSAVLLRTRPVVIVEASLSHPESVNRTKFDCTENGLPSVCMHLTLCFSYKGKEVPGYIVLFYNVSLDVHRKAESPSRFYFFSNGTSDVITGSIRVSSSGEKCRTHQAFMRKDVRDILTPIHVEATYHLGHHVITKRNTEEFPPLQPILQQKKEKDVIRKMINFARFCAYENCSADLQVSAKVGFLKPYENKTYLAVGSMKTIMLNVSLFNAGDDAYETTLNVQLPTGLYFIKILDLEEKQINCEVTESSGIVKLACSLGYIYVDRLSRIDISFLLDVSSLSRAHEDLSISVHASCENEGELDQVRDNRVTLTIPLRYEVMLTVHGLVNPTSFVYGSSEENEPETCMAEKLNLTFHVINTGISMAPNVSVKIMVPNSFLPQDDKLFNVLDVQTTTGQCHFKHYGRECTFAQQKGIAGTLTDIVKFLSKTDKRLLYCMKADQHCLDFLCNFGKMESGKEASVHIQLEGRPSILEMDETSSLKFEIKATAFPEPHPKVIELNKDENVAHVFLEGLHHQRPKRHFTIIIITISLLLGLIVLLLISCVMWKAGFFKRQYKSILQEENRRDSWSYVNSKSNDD
VLA-4 (integrin α4β1) on BPRα cells, sequence (P09055 21-798): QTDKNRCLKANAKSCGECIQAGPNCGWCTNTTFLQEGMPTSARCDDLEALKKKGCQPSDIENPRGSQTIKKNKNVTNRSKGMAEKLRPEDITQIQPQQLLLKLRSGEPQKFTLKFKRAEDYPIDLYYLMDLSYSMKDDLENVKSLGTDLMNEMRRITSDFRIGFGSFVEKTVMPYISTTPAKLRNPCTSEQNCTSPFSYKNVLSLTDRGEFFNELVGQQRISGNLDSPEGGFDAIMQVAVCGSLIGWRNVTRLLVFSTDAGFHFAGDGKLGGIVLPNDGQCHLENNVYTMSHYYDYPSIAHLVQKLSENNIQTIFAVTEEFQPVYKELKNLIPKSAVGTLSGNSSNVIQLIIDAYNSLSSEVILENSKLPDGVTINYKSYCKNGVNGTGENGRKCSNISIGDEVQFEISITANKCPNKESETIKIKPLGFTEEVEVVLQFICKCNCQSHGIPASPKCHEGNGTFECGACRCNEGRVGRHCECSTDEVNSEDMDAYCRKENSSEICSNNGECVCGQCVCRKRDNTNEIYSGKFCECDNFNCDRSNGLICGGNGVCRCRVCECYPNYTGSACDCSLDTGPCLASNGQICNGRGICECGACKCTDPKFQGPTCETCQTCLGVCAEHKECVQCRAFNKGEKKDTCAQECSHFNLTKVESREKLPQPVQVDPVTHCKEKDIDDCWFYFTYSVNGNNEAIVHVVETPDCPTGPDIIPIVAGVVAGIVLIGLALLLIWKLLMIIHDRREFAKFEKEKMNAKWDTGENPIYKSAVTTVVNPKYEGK

[5] = tested on: B16F10 melanoma cells (VLA-4+); details: previously reported; cited from earlier work
[6] = Biodistribution in BPRα tumor-bearing mice; type: in vivo, C57BL/6 mice; details: both, C57BL/6, mouse, iv, 7.4 MBq, total radioactivity
How it was run: (§1)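 Male and female C57BL/6 mice (4–6 weeks old) carried s.c. right-flank tumours from 5 x 10^5 cells in an equal volume of Matrigel. They received 7.4 MBq radiotracer (57.2 MBq/nmol) via lateral tail vein and were euthanised right after 24 h imaging (n=6; 3m/3f). Tissues and tumour were weighed and γ-counted. %IA/g was decay-corrected against an injected-dose standard.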

[7] = Biodistribution in BPR tumor-bearing mice; type: in vivo, C57BL/6 mice; details: both, C57BL/6, mouse, iv, 7.4 MBq, total radioactivity
How it was run: as §1

[8] = tested on: s.c. BPR and BPRα tumors; assay: PET/CT imaging of BPR and BPRα tumor models; type: in vivo, C57BL/6 mice
How it was run: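 Mice bore s.c. flank tumours (5 x 10^5 cells plus Matrigel; n=9 per line, 3m/6f) and received 7.4 MBq radiotracer i.v. (57.2 MBq/nmol). Under 2% isoflurane, static 10-min PET/CT scans were taken at 4 and 24 h and reconstructed by OSEM-3D. ROIs were drawn on CT. SUV = activity concentration x body weight/injected dose. Tumour-to-muscle SUV ratios were derived.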

Cc1ccccc1NC(=O)Nc1ccc(CC(=O)N[C@@H](CCCCNC(=O)/C=C/c2cccnc2)C(=O)N[C@@H](CCCC(=O)O)C(=O)NC2(C(=O)N[C@@H](CCCCNC(=O)CCOCCOCCOCCOCCNC(=O)CN3CCCN4CCN(CCCN(CP(=O)(O)O)CC4)CC3)C(N)=O)CCCCC2)cc1 [[^64Cu]-LLP2A, [^64Cu]-CB-TE1A1P-PEG4-LLP2A, metal not drawn] ({NH(2-Me-phenyl)-CO}-[X1]K(Acryloyl(3-(3-pyridyl),E))[Aad][Ac6c]K([PEG4-X2])-NH2; N-terminus and C-terminus assumed)
binding to BPR cells (saturation binding) ([1]; 1-100 nM tracer, on ice 2 h, blocked with LLP2A-PEG4): indeterminate binding; also recorded: no saturation occurs | Bmax ([1]; model fit poor, R^2=0.0002): not interpretable | stability in human serum ([2]; human serum): stability in human serum | binding of the conjugate to plasma proteins [2]: negligible | internalization [3]: undetectable | Bmax [4]: 145 ± 8.8 fmol/mg | Bmax [5]: 300 ± 4.5 fmol/mg | tissue uptake at 24 h ([6]; bone marrow): 1.6 ± 0.5 %ID/g | tissue uptake at 24 h ([6]; spleen): 6 ± 1.9 %ID/g | tissue uptake at 24 h ([6]; thymus): 4.2 ± 4 %ID/g | tissue uptake at 24 h ([6]; tumor): 2.8 ± 0.2 %ID/g | tissue uptake at 24 h ([7]; spleen): 8.1 ± 4.4 %ID/g | tissue uptake at 24 h ([7]; thymus): 3.5 ± 0.9 %ID/g | tissue uptake at 24 h ([7]; tumor): 1.7 ± 0.2 %ID/g | tumor uptake in BPRα relative to BPR (PET/CT) ([8]; 4h post-injection, 7.4 MBq i.v., n=9 each, p=0.0021): significant increase | tumor-to-muscle ratio of BPRα vs. BPR (PET/CT SUV) ([8]; 4h post-injection, n=9, p=0.0005): significantly greater | BPRα tumor uptake (PET/CT) ([8]; 24h post-injection, n=9): remained detectable
